Test results: ChEMBL document CHEMBL4689842, “EUbOPEN Chemogenomics Library wave 1” (2021)
Values joined by “and” are separate entries in the source; they are usually repeats but may differ in a detail not shown here. Identical values can stand only once.

System: HEK-293T
Experiment: Multiplex assay against HEK293T;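 for Population Tubulin-Different-Phenotype (%): share of the cells with healthy nuclei that show this phenotype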
Assay type: toxicity, cell-based
Conditions: human
Method in brief: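 Values for tubulin, mitochondrial-mass and membrane-permeability phenotypes are per cents of cells with healthy nuclei. These cells were identified by CellPathfinder machine-learning gating of live cells that had been stained at seeding with Hoechst33342, BioTracker Green Microtubule Cytoskeleton Dye, MitoTracker Red and Annexin V Alexa Fluor 680 and imaged on a CQ1 microscope at 37°C and 5% CO2 after compound addition. The gating first set Hoechst high-intensity objects apart from normal cells, then split normal cells into healthy, pyknosed or fragmented nuclei, and pyknosed cells into mitotic or apoptotic.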

[1] = 12 h, 1 µM, compound concentration 1 uM, replicate 1
[2] = 12 h, 1 µM, compound concentration 1 uM, replicate 2
[3] = 12 h, 10 µM, compound concentration 10 uM, replicate 1
[4] = 12 h, 10 µM, compound concentration 10 uM, replicate 2
[5] = 24 h, 1 µM, compound concentration 1 uM, replicate 1
[6] = 24 h, 1 µM, compound concentration 1 uM, replicate 2
[7] = 24 h, 10 µM, compound concentration 10 uM, replicate 1
[8] = 24 h, 10 µM, compound concentration 10 uM, replicate 2

Structure (SMILES): CC(=O)O[C@H]1C(=O)[C@@]2(C)[C@H]([C@H](OC(=O)c3ccccc3)[C@]3(O)C[C@H](OC(=O)[C@H](O)[C@@H](NC(=O)c4ccccc4)c4ccccc4)C(C)=C1C3(C)C)[C@]1(OC(C)=O)CO[C@@H]1C[C@@H]2O [PACLITAXEL]
- Population Apoptotic (%) [1]: 21% and 24%
- Population Fragmented Nuclei (%) [1]: 12% and 13%
- Population Healthy Nuclei (%) [1]: 71% and 68%
- Population Hoechst High Intensity Objects (%) [1]: 10% and 14%
- Population Membrane Permeable-Phenotype (%) [1]: 4%
- Population Mitochondria Different-Phenotype (%) [1]: 3% and 4%
- Population Mitotic Cells (%) [1]: 78% and 75%
- Population Normal (%) [1]: 89% and 85%
- Population Pyknosed Nuclei (%) [1]: 15% and 18%
- Population Tubulin-Different-Phenotype (%) [1]: 2%
- Population Apoptotic (%) [2]: 7% and 10%
- Population Fragmented Nuclei (%) [2]: 10% and 8%
- Population Healthy Nuclei (%) [2]: 85% and 87%
- Population Hoechst High Intensity Objects (%) [2]: 1%
- Population Membrane Permeable-Phenotype (%) [2]: 1% and 0%
- Population Mitochondria Different-Phenotype (%) [2]: 5%
- Population Mitotic Cells (%) [2]: 92% and 89%
- Population Normal (%) [2]: 98%
- Population Pyknosed Nuclei (%) [2]: 3% and 4%
- Population Apoptotic (%) [3]: 23% [middle of 4 runs]
- Population Fragmented Nuclei (%) [3]: 15% and 13% and 11% and 10%
- Population Healthy Nuclei (%) [3]: 69% and 72% and 76% and 75%
- Population Hoechst High Intensity Objects (%) [3]: 11% and 7% and 8%
- Population Membrane Permeable-Phenotype (%) [3]: 8% and 5% and 4%
- Population Mitochondria Different-Phenotype (%) [3]: 5% and 4% and 3%
- Population Mitotic Cells (%) [3]: 80% and 77% and 72% and 76%
- Population Normal (%) [3]: 88% and 92% and 91%
- Population Pyknosed Nuclei (%) [3]: 14% [middle of 4 runs]
- Population Tubulin-Different-Phenotype (%) [3]: 2% and 3%
- Population Apoptotic (%) [4]: 12% and 6% and 9%
- Population Fragmented Nuclei (%) [4]: 8% and 14%
- Population Healthy Nuclei (%) [4]: 86% and 81% and 85%
- Population Hoechst High Intensity Objects (%) [4]: 1% and 3% and 2%
- Population Membrane Permeable-Phenotype (%) [4]: 1% and 0%
- Population Mitochondria Different-Phenotype (%) [4]: 7%
- Population Mitotic Cells (%) [4]: 87% and 93% and 90%
- Population Normal (%) [4]: 98% and 96% and 97%
- Population Pyknosed Nuclei (%) [4]: 4% and 3%
- Population Tubulin-Different-Phenotype (%) [4]: 4% and 1%
- Population Apoptotic (%) [5]: 10% and 29%
- Population Fragmented Nuclei (%) [5]: 12% and 13%
- Population Healthy Nuclei (%) [5]: 79%
- Population Hoechst High Intensity Objects (%) [5]: 7% and 8%
- Population Membrane Permeable-Phenotype (%) [5]: 8% and 7%
- Population Mitochondria Different-Phenotype (%) [5]: 2% and 4%
- Population Mitotic Cells (%) [5]: 89% and 70%
- Population Normal (%) [5]: 92% and 91%
- Population Pyknosed Nuclei (%) [5]: 8% and 7%
- Population Tubulin-Different-Phenotype (%) [5]: 2% and 4%
- Population Apoptotic (%) [6]: 7%
- Population Fragmented Nuclei (%) [6]: 24% and 32%
- Population Healthy Nuclei (%) [6]: 73% and 65%
- Population Hoechst High Intensity Objects (%) [6]: 3% and 4%
- Population Membrane Permeable-Phenotype (%) [6]: 5% and 3%
- Population Mitochondria Different-Phenotype (%) [6]: 1% and 0%
- Population Mitotic Cells (%) [6]: 92%
- Population Normal (%) [6]: 96% and 95%
- Population Pyknosed Nuclei (%) [6]: 1%
- Population Apoptotic (%) [7]: 22% [middle of 4 runs]
- Population Fragmented Nuclei (%) [7]: 15% [middle of 4 runs]
- Population Healthy Nuclei (%) [7]: 80% and 78% and 81% and 79%
- Population Hoechst High Intensity Objects (%) [7]: 5% and 3% and 6%
- Population Membrane Permeable-Phenotype (%) [7]: 10% and 7%
- Population Mitochondria Different-Phenotype (%) [7]: 2% and 3%
- Population Mitotic Cells (%) [7]: 77% and 76% and 82% and 79%
- Population Normal (%) [7]: 94% and 96% and 93%
- Population Pyknosed Nuclei (%) [7]: 4% and 5% and 6% and 7%
- Population Tubulin-Different-Phenotype (%) [7]: 4% and 5%
- Population Fragmented Nuclei (%) [8]: 30% [middle of 4 runs]
- Population Healthy Nuclei (%) [8]: 73% and 69% and 60% and 67%
- Population Hoechst High Intensity Objects (%) [8]: 4%
- Population Membrane Permeable-Phenotype (%) [8]: 3% and 2%
- Population Mitochondria Different-Phenotype (%) [8]: 1% and 0%
- Population Mitotic Cells (%) [8]: 87% and 96% and 93% and 98%
- Population Normal (%) [8]: 95%
- Population Pyknosed Nuclei (%) [8]: 1% and 2%
- Population Tubulin-Different-Phenotype (%) [8]: 2%
